By IC50 is commonly meant the concentration needed to halve the response being measured. A lower IC50 goes with higher potency.

The source made the active and inactive calls. The calls are words filed in the database; no cut-off is given here. Some results are limits rather than exact numbers.

Consider 33 compounds from ChEMBL document CHEMBL4017491, “Phthalazino[1,2-b]quinazolinones as p53 Activators: Cell Cycle Arrest, Apoptotic Response and Bak-Bcl-xl Complex Reorganization in Bladder Cancer Cells” (J Med Chem, 2017).

Test [1] deals with HepG2. Description: Antiproliferative activity against human HepG2 cells by MTT assay. It counts as functional, cell-based. The gist of the method:
(§1)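 Cell lines cultured in RPMI 1640 with 10% FBS. Viability read by MTT (5 mg/mL, 4 h at 37 °C), with formazan dissolved in DMSO and absorbance taken at 490 nm. Viability (%) = A490 treated / A490 control × 100. IC50 taken from dose-response curves, from three independent experiments each run in triplicate.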

Test [2] concerns T-24. Description: Antiproliferative activity against human T24 cells by MTT assay. It is filed as functional, cell-based. The gist of the method: as §1
On the technique in general: Tetrazolium assays rely on reduction of a dye to a coloured formazan, in cell work by metabolically active cells.

The test system of test [3] is MGC-803. Description: Antiproliferative activity against human MGC803 cells by MTT assay. It is filed as functional, cell-based. In outline: as §1
The test system of test [4] is HeLa. Description: Antiproliferative activity against human HeLa cells by MTT assay. It counts as functional, cell-based. In outline: as §1
In test [5] the test system is NCI-H460. Description: Antiproliferative activity against human NCI-H460 cells by MTT assay. It counts as functional, cell-based. In outline: as §1
For test [6], the system named is T-24. The test can be described thus: Effect on p53 expression in human T24 cells up to 10 uM after 24 hrs by Western blot analysis. It counts as functional, cell-based. The gist of the method: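 T24 cells (3 × 10^5 per well) grown to 85–95% confluence, then exposed 24 h to 0–10 μM. Whole-cell extracts run on SDS-PAGE and blotted to nitrocellulose. Probed with the indicated antibodies and AP-linked anti-rabbit IgG, with ECL detection. Blots stripped and reprobed for β-actin as loading control.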

For test [7], the target named is Cellular tumor antigen p53 (Homo sapiens) (UniProt P04637). Description: Activation of p53 in human T24 cells assessed as p53 phosphorylation after 24 hrs by Western blot analysis. It is filed as cell-based. In outline:
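T24 cells, 3 × 10^5 per well, grown to 85−95% confluence, then exposed to 0−10 μM for 24 h. Whole-cell extracts in sample buffer run on SDS-polyacrylamide gels and transferred to nitrocellulose. Blots probed with primary antibodies and AP-linked anti-rabbit IgG, detected by ECL. Blots stripped and reprobed for β-actin as loading control.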
For orientation: In western blotting, separated proteins are transferred to a membrane and probed.

In test [8] the test system is HepG2. Description: Antitumor activity against human HepG2 cells xenografted in BALB/C nude mouse assessed as tumor growth inhibition at 6 mg/kg, ip administered every 2 days for 16 days relative to control. It counts as functional. Particulars: read-out: TGI. In outline:
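Male BALB/C nude mice, 6 weeks old, given subcutaneous flank injection of 5 × 10^6 HepG2 cells; tumors of 80−200 mm3 randomized, n = 6/group. Dosing ip every other day, vehicle 5% DMSO in saline (v/v). Tumor length and width measured three times a week, volume V = lw2/2; growth inhibition expressed versus vehicle group. Body weight also recorded.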

Chain of Cellular tumor antigen p53 (Homo sapiens) (P04637 whole entry, looked up): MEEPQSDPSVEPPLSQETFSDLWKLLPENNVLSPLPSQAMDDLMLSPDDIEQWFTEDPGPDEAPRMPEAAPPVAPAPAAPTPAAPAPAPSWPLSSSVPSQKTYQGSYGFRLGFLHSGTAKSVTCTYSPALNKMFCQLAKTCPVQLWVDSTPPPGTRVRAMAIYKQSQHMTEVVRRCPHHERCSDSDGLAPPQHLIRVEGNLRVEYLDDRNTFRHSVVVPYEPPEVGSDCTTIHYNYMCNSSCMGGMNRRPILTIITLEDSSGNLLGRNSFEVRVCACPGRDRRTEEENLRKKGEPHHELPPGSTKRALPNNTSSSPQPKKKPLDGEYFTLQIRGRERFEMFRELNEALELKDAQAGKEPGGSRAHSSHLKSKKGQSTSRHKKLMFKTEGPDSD

In the case of `CN(C)CCCNc1nn2c(=O)c3cc(F)ccc3nc2c2ccccc12`, the IC50 in test [1] was 10.7 µM; in test [2] it was 8.9 µM; in test [3], 32.1 µM; in test [4] it was 22.1 µM; in test [5] it was 11.2 µM.
Regarding `Cc1ccc2nc3c4ccccc4c(N4CCOCC4)nn3c(=O)c2c1`, the IC50 in test [1], in test [2], in test [3], in test [4] and in test [5] was greater than 100 µM throughout.
With `CN1CCN(c2nn3c(=O)c4cc(Br)ccc4nc3c3ccccc23)CC1`, the concentration for half-maximal inhibition (IC50) in test [1] stood at 41.1 µM; in test [2], 77 µM; in test [3] it was 40.4 µM; in test [4] it was 73.5 µM; in test [5] it was 43.7 µM.
The matching figures for `CN(C)CCCNc1nn2c(=O)c3cc(Cl)ccc3nc2c2ccccc12`: 8.78 µM, 9.83 µM, 13.9 µM, 15.7 µM and 10.5 µM.
The matching figures for `CCOC(=O)CCNc1nn2c(=O)c3cc(Br)ccc3nc2c2ccccc12`: greater than 100 µM, greater than 100 µM, greater than 100 µM, greater than 100 µM and greater than 100 µM.
Take `O=c1c2ccccc2nc2c3ccccc3c(N3CCOCC3)nn12`: the half-maximal inhibitory concentration (IC50) was 92.3 µM in test [1]; greater than 100 µM in test [2]; greater than 100 µM in test [3]; greater than 100 µM in test [4]; greater than 100 µM in test [5].
As for `CN1CCN(c2nn3c(=O)c4cc(F)ccc4nc3c3ccccc23)CC1`, the IC50 in test [1] was 51.9 µM; in test [2], 34.8 µM; in test [3], 26.1 µM; in test [4], 44.9 µM; in test [5] it was 77.7 µM.
In the case of `CN(C)CCNc1nn2c(=O)c3cc(Cl)ccc3nc2c2ccccc12`, the IC50 in test [1] amounted to 4.89 µM; in test [2], 3.46 µM; in test [3], 4.82 µM; in test [4], 5.6 µM; in test [5], 5.11 µM.
With `CN1CCN(c2nn3c(=O)c4ccccc4nc3c3ccccc23)CC1`, the IC50 in test [1] worked out at 39.4 µM; in test [2], 33.8 µM; in test [3], 44.5 µM; in test [4], 50.4 µM; in test [5] it was 31.4 µM.
In the case of `O=c1c2ccccc2nc2c3ccccc3c(NCCCN3CCOCC3)nn12`, the IC50 in test [1] amounted to 30.5 µM; in test [2], 27.9 µM; in test [3] it was 14.5 µM; in test [4] it was 53.8 µM; in test [5], 40.2 µM.
For the compound `O=c1c2cc(F)ccc2nc2c3ccccc3c(N3CCOCC3)nn12`, the 50% inhibitory concentration (IC50) in test [1], in test [2], in test [3], in test [4] and in test [5] was greater than 100 µM each time.
With `CN(C)CCCNc1nn2c(=O)c3ccccc3nc2c2ccccc12`, the IC50 was found to be 11.5 µM in test [1]; 14.5 µM in test [2]; 10.7 µM in test [3]; 20.2 µM in test [4]; 17 µM in test [5]. Also, the outcome in test [6] was inactive. The Activity result in test [7] is “Dose-dependent effect”.
Regarding `O=c1c2cc(Br)ccc2nc2c3ccccc3c(NCCN3CCOCC3)nn12`, the half-inhibitory concentration (IC50) came to 11.3 µM in test [1]; 10.8 µM in test [2]; 9.9 µM in test [3]; 8.8 µM in test [4]; 7.85 µM in test [5].
Turning to `O=c1c2cc(Br)ccc2nc2c3ccccc3c(NCCN3CCCC3)nn12`, the half-maximal inhibitory concentration (IC50) in test [1] turned out to be 5.21 µM; in test [2], 6.43 µM; in test [3], 4.15 µM; in test [4], 3.71 µM; in test [5], 6.84 µM.
For `CC[C@@]1(O)C(=O)OCc2c1cc1n(c2=O)Cc2cc3cc(O)ccc3nc2-1` [HYDROXYCAMPTOTHECIN], the IC50 in test [1] came out at 5.52 µM; in test [2], 5.53 µM; in test [3], 15.2 µM; in test [4], 29.2 µM; in test [5], 4.91 µM. Further, the inhibition in vivo at 6 mg/kg in test [8] amounted to 71.6%.
For `O=c1c2cc(Br)ccc2nc2c3ccccc3c(NCCCN3CCOCC3)nn12`, the IC50 in test [1] amounted to 12.8 µM; in test [2], 9.03 µM; in test [3] it was 7.21 µM; in test [4], 17.4 µM; in test [5], 15.1 µM.
As for `O=c1c2cc(Cl)ccc2nc2c3ccccc3c(N3CCOCC3)nn12`, the IC50 in test [1], in test [2], in test [3], in test [4] and in test [5] was greater than 100 µM throughout.
Regarding `CCN(CC)CCNc1nn2c(=O)c3cc(Br)ccc3nc2c2ccccc12`, the half-inhibitory concentration (IC50) in test [1] is 2.99 µM; in test [2] it was 10.7 µM; in test [3] it was 7.26 µM; in test [4], 8.81 µM; in test [5] it was 5.06 µM.
The matching figures for `Cc1ccc2nc3c4ccccc4c(N4CCN(C)CC4)nn3c(=O)c2c1`: 55.2 µM, 60.5 µM, 34.2 µM, 85 µM and 70.6 µM.
`O=c1c2cc(Br)ccc2nc2c3ccccc3c(N3CCOCC3)nn12`: the 50% inhibitory concentration (IC50) in test [1], in test [2], in test [3], in test [4] and in test [5] was greater than 100 µM throughout.
Turning to `CN(C)CCNc1nn2c(=O)c3cc(F)ccc3nc2c2ccccc12`, the IC50 came to 4.68 µM in test [1]; 4.62 µM in test [2]; 6.6 µM in test [3]; 7.92 µM in test [4]; 7.49 µM in test [5].
As to `CC(C)N(CCNc1nn2c(=O)c3cc(Br)ccc3nc2c2ccccc12)C(C)C`, the IC50 in test [1] amounted to 11.7 µM; in test [2] it was 12.7 µM; in test [3] it was 10.6 µM; in test [4], 11.4 µM; in test [5] it was 13.6 µM.
The matching figures for `Cc1ccc2nc3c4ccccc4c(NCCCN4CCOCC4)nn3c(=O)c2c1`: 24.1 µM, 9.78 µM, 20.7 µM, 24.2 µM and 21.6 µM.
The matching figures for `CN(C)CCCNc1nn2c(=O)c3cc(Br)ccc3nc2c2ccccc12`: 2.2 µM, 3.25 µM, 3.35 µM, 7.13 µM and 5.48 µM.
The matching figures for `O=c1c2cc(F)ccc2nc2c3ccccc3c(NCCCN3CCOCC3)nn12`: 45.1 µM, 18.8 µM, 79.1 µM, 60.6 µM and 52 µM.
Take `CCCCNc1nn2c(=O)c3cc(Br)ccc3nc2c2ccccc12`: the concentration for half-maximal inhibition (IC50) in test [1], in test [2], in test [3], in test [4] and in test [5] was greater than 100 µM in each case.
In the case of `Cc1ccc2nc3c4ccccc4c(NCCCN(C)C)nn3c(=O)c2c1`, the 50% inhibitory concentration (IC50) in test [1] turned out to be 7.82 µM; in test [2], 7.28 µM; in test [3], 5.24 µM; in test [4], 13.6 µM; in test [5], 9.7 µM.
Consider `CN1CCN(c2nn3c(=O)c4cc(Cl)ccc4nc3c3ccccc23)CC1`, for which the IC50 in test [1] is 57.6 µM; in test [2] it was 30.7 µM; in test [3] it was 66.1 µM; in test [4] it was greater than 100 µM; in test [5] it was 70.4 µM.
Take `Cc1ccc2nc3c4ccccc4c(NCCN(C)C)nn3c(=O)c2c1`: the IC50 in test [1] turned out to be 4.97 µM; in test [2] it was 2.12 µM; in test [3], 5.65 µM; in test [4], 3.41 µM; in test [5], 5.69 µM.
The matching figures for `O=c1c2cc(Br)ccc2nc2c3ccccc3c(NCCN3CCCCC3)nn12`: 4.14 µM, 3.81 µM, 4.48 µM, 2.01 µM and 7.85 µM.
In the case of `O=c1c2cc(Cl)ccc2nc2c3ccccc3c(NCCCN3CCOCC3)nn12`, the concentration for half-maximal inhibition (IC50) in test [1] stood at 18.3 µM; in test [2] it was 8.85 µM; in test [3], 23.1 µM; in test [4], 34.6 µM; in test [5], 19.9 µM.
With `CN(C)CCNc1nn2c(=O)c3ccccc3nc2c2ccccc12`, the half-maximal inhibitory concentration (IC50) in test [1] amounted to 10.2 µM; in test [2] it was 7.47 µM; in test [3], 8.71 µM; in test [4], 13 µM; in test [5], 12.1 µM.
For `CCOC(=O)CNc1nn2c(=O)c3cc(Br)ccc3nc2c2ccccc12`, the IC50 in test [1], in test [2], in test [3], in test [4] and in test [5] was greater than 100 µM each time.
